Test results from ChEMBL document CHEMBL3091329, “Discovery of tetrahydroisoquinoline-based CXCR4 antagonists” (ACS Med Chem Lett, 2013).

Experiments:
[1] = target: T1, C-X-C chemokine receptor type 4 (Homo sapiens, UniProt P61073); assay: Antagonist activity at CXCR4 in human Chem-1 cells assessed as inhibition of SDF-1alpha-mediated calcium flux preincubated for 10 mins by FLIPR assay; type: functional, cell-based
[2] = Cytotoxicity against human MAGI-CCR5 cells assessed as cell viability after 2 to 6 days by MTS assay
[3] = target: T1, C-X-C chemokine receptor type 4; assay: Ratio of IC50 for CXCR4 in human MAGI-CCR5 cells assessed as inhibition of HIV-1 3B entry to IC50 for CXCR4 in human Chem-1 cells assessed as inhibition of SDF-1alpha-mediated calcium flux; type: functional, cell-based
Procedure, shortened: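 Two IC50s taken as a ratio. The first is from blockade of HIV-1 IIIB attachment in CCR5/CXCR4-expressing HeLaCD4-LTR-β-gal (MAGI) cells, with cytotoxicity (TC50) assessed alongside. The second is from inhibition of CXCL12-induced Ca2+ flux/release in Chem-1 cells. Each assay was run in duplicate.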

T1 sequence (P61073 whole entry): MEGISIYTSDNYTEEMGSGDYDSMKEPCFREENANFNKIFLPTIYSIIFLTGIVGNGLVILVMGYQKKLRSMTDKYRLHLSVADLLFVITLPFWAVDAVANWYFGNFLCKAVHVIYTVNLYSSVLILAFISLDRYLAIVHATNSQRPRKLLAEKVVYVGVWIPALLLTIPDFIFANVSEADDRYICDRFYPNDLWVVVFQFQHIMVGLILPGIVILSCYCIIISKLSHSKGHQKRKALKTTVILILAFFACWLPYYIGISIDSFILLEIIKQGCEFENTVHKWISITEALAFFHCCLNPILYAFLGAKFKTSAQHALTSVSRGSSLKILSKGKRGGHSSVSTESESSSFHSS

SMILES	IC50 [1]	Ratio IC50 [3]	CC50 ([2]; magi-ccr5)	CC50 ([2]; MAGI-CCR5 cells)
CC(=O)NCCCCN(C[C@H]1Cc2ccccc2CN1)[C@H]1CCCc2cccnc21	4 nM	–	> 10000 nM	–
NCCCCN(C[C@H]1CCc2ccccc2N1)[C@H]1CCCc2cccnc21	–	–	> 30000 nM	–
NCCCCN(C[C@@H]1Cc2ccccc2CN1)[C@H]1CCCc2cccnc21	–	–	–	> 10000 nM
NCCCCN(C[C@H]1Cc2ccccc2CN1Cc1cocn1)[C@H]1CCCc2cccnc21	490 nM	–	> 10000 nM	–
NCCCCN(C[C@@H]1NCCc2ccccc21)[C@H]1CCCc2cccnc21	–	–	> 30000 nM	–
NCCCCN(C[C@@H]1CCc2ccccc2N1)[C@H]1CCCc2cccnc21	–	–	> 30000 nM	–
CN1Cc2ccccc2C[C@@H]1CN(CCCCN)[C@H]1CCCc2cccnc21	39 nM	–	> 10000 nM	–
NCCCCN(C[C@H]1NCCc2ccccc21)[C@H]1CCCc2cccnc21	–	–	> 30000 nM	–

Further compounds by falling IC50 [1], results first:

IC50 [1]	Ratio IC50 [3]	SMILES	CC50 ([2]; magi-ccr5)	CC50 ([2]; MAGI-CCR5 cells)
660 nM	–	NCCCCN(C[C@H]1Cc2ccccc2CN1Cc1ccncc1)[C@H]1CCCc2cccnc21	–	> 10000 nM
570 nM	–	NCCCCN(C[C@H]1Cc2ccccc2CN1CC(=O)N1CCOCC1)[C@H]1CCCc2cccnc21	> 10000 nM	–
350 nM	–	NCCCCN(C[C@H]1Cc2ccccc2CN1Cc1cccnc1)[C@H]1CCCc2cccnc21	–	> 10000 nM
180 nM	–	CN(C)C(=O)NCCCCN(C[C@H]1Cc2ccccc2CN1)[C@H]1CCCc2cccnc21	> 10000 nM	–
140 nM	–	CC(C)N1Cc2ccccc2C[C@@H]1CN(CCCCN)[C@H]1CCCc2cccnc21	–	> 10000 nM
56 nM	–	NCCCCN(C[C@H]1Cc2ccccc2CN1Cc1ccccn1)[C@H]1CCCc2cccnc21	–	> 10000 nM
8 nM	2	CN(C)CCCCN(C[C@H]1Cc2ccccc2CN1)[C@H]1CCCc2cccnc21	–	> 10000 nM
7 nM	2	CC(C)NCCCCN(C[C@H]1Cc2ccccc2CN1)[C@H]1CCCc2cccnc21	–	> 10000 nM
3 nM	–	NC(=O)NCCCCN(C[C@H]1Cc2ccccc2CN1)[C@H]1CCCc2cccnc21	> 10000 nM	–
